Assay [1] is described as follows: SK-BR-3 cell growth inhibitors, pilot screen, 24 h, human (AID 572;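 active means viability at or below 10% of carrier control in both of two separate runs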;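 further: compound exposure lasted between 18 and 24 h rather than exactly 24 h; 100% = carrier-treated control wells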). The following applies: SK-BR-3 viability, CellTiter-Glo luminescence, at 10 µM, stronger effect = lower value. In general terms: ATP-based viability assays read luminescence as a measure of living cells.
Assay [2] in a line: HUVEC growth inhibition – cell-based, human, primary screen (AID 575;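 active means viability at or below 30% in both replicate assays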;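 further: 100% = median of untreated cell wells with 0.1% DMSO on each plate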). The following applies: HUVEC proliferation, CellTiter-Glo luminescence, 72 h; at 10 µM; stronger effect = lower value. The method, boiled down: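 system = HUVEC primary cells | amount = 1250 cells/well | buffer or medium = supplemented EBM, 2% fetal bovine serum | dosing = single-point 10 µM, DMSO 0.1% final | times = 72 h compound incubation | detection = CTG luminescence | read-out = % viability relative to median vehicle-well signal on each plate | control set = vehicle and MePR control wells | format = collagen-coated 384-well format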

Assay [3] in a line: growth inhibitors of H69AR lung tumor, primary screen, human, duplicate replicates (AID 580).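 Further: 100% = mean luminescence of untreated wells and 0% = no signal.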 The following applies: H69AR lung tumor cells viability, ATP luminescence, 72 h; at 10 µM; stronger effect = lower value.
Assay [4] can be described thus: reversal of MRP1-mediated doxorubicin resistance, pilot screen, H69AR cells, doxorubicin co-treatment (AID 601;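 active means viability loss from added drug above about 55%, and viability with drug at most 40%, in both replicates, limit read from the data, passing the limit was not always enough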). The following applies: CellTiter-Glo, 72 h, at 10 µM; for differential viability (reversal): stronger effect = higher value.
Assay [5] is described as follows: 384-well plate pilot, post-Golgi transport modulator project, inhibition of yeast transport mutant growth (AID 636; in the data active means inhibition above about 31%). The following applies: absorbance 615 nm, about 18 h, stronger effect = higher value.
A short description of assay [6]: growth suppression of yeast trafficking mutant, preliminary HTS, modulators of trafficking downstream of Golgi apparatus project, 1536-format plate, OD 615 nm (AID 637; in the data active means inhibition above about 30%). The following applies: yeast transport mutant growth, absorbance 615 nm, 18 h; stronger effect = higher value.
Setting [7] is: H69AR cells + 2 uM doxorubicin, measured here: viability with 2 uM doxorubicin, stronger effect = lower value.
The mark [8] stands for this setting: H69AR cells, compound alone cytotoxicity.

Calls of active or inactive are those of the source.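 How the source made its calls, unless noted: active means viability at or under a set limit in both replicates, limit being median viability minus 3 SD (cut at about 48% in these data, passing the limit was not always enough); inconclusive means at or under the limit in just one replicate; inactive means at or above the limit in both replicates.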

Broadly, the viability is a read-out of living cells in per cent, often relative to untreated cells. For orientation: inhibition means the change of the read-out against control, counted positive when it falls.

For `O=C(O)c1ccc(NC(=O)c2cccs2)cc1`, the viability in assay [1] was 87% (inactive); in assay [2], 94.7% (inactive); in assay [3], 92.5% (inactive); in assay [4] (setting [7]) it was 79.7%; in assay [4] (setting [8]), 92.5%. Also, the differential viability (reversal) in assay [4] (H69AR cells + 2 uM doxorubicin) was 12.8% (inactive). For the same compound, the inhibition was -5.73% (inactive) in assay [5] and -4.55% (inactive) in assay [6].

As for `O=c1[nH]c(N2CCCCC2)nc2c1CCCC2`, the viability in assay [1] is 95% (inactive); in assay [2], 96.2% (inactive); in assay [3], 95.8% (inactive); in assay [4] (setting [7]), 90.5%; in assay [4] (setting [8]), 95.8%. Moreover, the differential viability (reversal) in assay [4] (H69AR cells + 2 uM doxorubicin) was 5.24% (inactive). The inhibition was -4.05% (inactive) in assay [5] and 15.3% (inactive) in assay [6].

Regarding `CS(=O)(=O)N(CC(=O)NCCSCc1cccc(Cl)c1)c1ccc2c(c1)OCO2`, the viability was 94% (inactive) in assay [1]; 97.9% (inactive) in assay [2]; 93.4% (inactive) in assay [3]; 97.8% in assay [4] (setting [7]); 93.4% in assay [4] (setting [8]). In assay [4] (H69AR cells + 2 uM doxorubicin), the differential viability (reversal) is -4.33% (inactive). In addition, the inhibition in assay [5] was -2.21% (inactive); in assay [6] it was -2.62% (inactive).

With `O=C1CC(c2ccccc2)NC(=O)N1` (configuration not stated), the viability was 78% (inactive) in assay [1]; 105% (inactive) in assay [2]; 98.8% (inactive) in assay [3]; 96.1% in assay [4] (setting [7]); 98.8% in assay [4] (setting [8]). The differential viability (reversal) in assay [4] (H69AR cells + 2 uM doxorubicin) is 2.63% (inactive). The inhibition is -7.26% (inactive) in assay [5] and -0.36% (inactive) in assay [6].

In the case of `CC(=O)Nc1nc(=S)ss1`, the viability in assay [1] is 135% (inactive); in assay [2], 103% (inactive); in assay [3], 87.5% (inactive); in assay [4] (setting [7]) it was 95.7%; in assay [4] (setting [8]), 87.5%. The differential viability (reversal) in assay [4] (H69AR cells + 2 uM doxorubicin) is -8.28% (inactive). Further, the inhibition in assay [5] is -1.3% (inactive); in assay [6], -0.33% (inactive).

In the case of `O=C(NC1CCCCC1NC(=O)c1ccco1)c1ccco1` (configuration not stated), the viability in assay [1] is 93% (inactive); in assay [2], 94.2% (inactive); in assay [3], 90% (inactive); in assay [4] (setting [7]), 94.5%; in assay [4] (setting [8]) it was 90%. The differential viability (reversal) in assay [4] (H69AR cells + 2 uM doxorubicin) was -4.53% (inactive). For the same compound, the values for the inhibition in assay [5] and in assay [6] were 0.53% (inactive) and 3.27% (inactive), respectively.

On to `CCOC(=O)C1CCN(c2cc(C)nc3cc(-c4cccc(F)c4)nn23)CC1`, for which the viability in assay [1] was 86% (inactive); in assay [2], 105% (inactive); in assay [3], 90.4% (inactive); in assay [4] (setting [7]) it was 82.4%; in assay [4] (setting [8]), 90.4%. Further, the differential viability (reversal) in assay [4] (H69AR cells + 2 uM doxorubicin) is 7.95% (inactive). Moreover, the inhibition in assay [5] was -3.78% (inactive); in assay [6], -6.91% (inactive).

Take `CC1(C)CC(=O)C(C=NC(CCC(N)=O)C(=O)O)=C(O)C1` (configuration not stated): the viability is 96% (inactive) in assay [1]; 96.5% (inactive) in assay [2]; 91.9% (inactive) in assay [3]; 83.3% in assay [4] (setting [7]); 91.9% in assay [4] (setting [8]). Moreover, the differential viability (reversal) in assay [4] (H69AR cells + 2 uM doxorubicin) was 8.63% (inactive). Moreover, the inhibition was -8.22% (inactive) in assay [5] and 0.18% (inactive) in assay [6].

Consider `CCOC(=O)c1c(N)c(C#N)nn1-c1ccccc1C(=O)OC`, for which the viability in assay [1] was 96% (inactive); in assay [2], 109% (inactive); in assay [3], 92.3% (inactive); in assay [4] (setting [7]), 86.2%; in assay [4] (setting [8]), 92.3%. In addition, the differential viability (reversal) in assay [4] (H69AR cells + 2 uM doxorubicin) is 6.05% (inactive). The results for the inhibition in assay [5] and in assay [6] were -5.87% (inactive) and 0.73% (inactive), respectively.

As for `COc1ccc(CCN2C(=O)CC(N3CCN(S(=O)(=O)c4ccccc4)CC3)C2=O)cc1` (configuration not stated), the viability in assay [1] is 103% (inactive); in assay [2], 107% (inactive); in assay [3] it was 96.7% (inactive); in assay [4] (setting [7]) it was 106%; in assay [4] (setting [8]), 96.7%. Besides, the differential viability (reversal) in assay [4] (H69AR cells + 2 uM doxorubicin) was -9.06% (inactive). For the same compound, the inhibition in assay [5] was 2.05% (inactive); in assay [6], -0.36% (inactive).

Consider `COc1cc(SC)ccc1C(=O)Nc1ccccc1C#N`, for which the viability in assay [1] is 75% (inactive); in assay [2] it was 79.6% (inactive); in assay [3], 70.5% (inactive); in assay [4] (setting [7]) it was 96.3%; in assay [4] (setting [8]), 70.5%. In addition, in assay [4] (H69AR cells + 2 uM doxorubicin), the differential viability (reversal) is -25.8% (inactive). Moreover, the inhibition was -7.4% (inactive) in assay [5] and 0.91% (inactive) in assay [6].

For `O=C(NO)c1ccccc1O`, the viability in assay [1] is 109% (inactive); in assay [2], 86.7% (inactive); in assay [3] it was 105% (inactive); in assay [4] (setting [7]) it was 81.8%; in assay [4] (setting [8]), 105%. Moreover, in assay [4] (H69AR cells + 2 uM doxorubicin), the differential viability (reversal) is 23.1% (inactive). Further, the inhibition in assay [5] was -1.95% (inactive); in assay [6] it was 6.83% (inactive).

Turning to `O=C(Nc1ccon1)c1cccc(S(=O)(=O)N2CCCC2)c1`, the viability in assay [1] was 96% (inactive); in assay [2], 99.5% (inactive); in assay [3], 87.8% (inactive); in assay [4] (setting [7]), 98.8%; in assay [4] (setting [8]), 87.8%. Further, in assay [4] (H69AR cells + 2 uM doxorubicin), the differential viability (reversal) is -10.9% (inactive). The inhibition in assay [5] was -2.53% (inactive); in assay [6], -0.55% (inactive).

Regarding `Cc1cc(NC(=O)CSc2nc(C3CCCCC3)nc3ccccc23)no1`, the viability in assay [1] is 101% (inactive); in assay [2] it was 99.8% (inactive); in assay [3] it was 80% (inactive); in assay [4] (setting [7]), 63.9%; in assay [4] (setting [8]), 80%. Besides, in assay [4] (H69AR cells + 2 uM doxorubicin), the differential viability (reversal) is 16.2% (inactive). The inhibition is -0.8% (inactive) in assay [5] and -2% (inactive) in assay [6].
